Experimental data reported in ChEMBL document CHEMBL1255300, “Pharmacodynamics of the antibacterial effect and emergence of resistance to tomopenem, formerly RO4908463/CS-023, in an in vitro pharmacokinetic model of Staphylococcus aureus infection” (Antimicrob Agents Chemother, 2008).
In brackets after ≈: the same amount, converted by molar mass. Activity calls are given as the source filed them. The calls are words filed in the database; no cut-off is given here.

Columns and labels:
[1] = system: Staphylococcus aureus; assay: Antibacterial activity against methicillin-resistant Staphylococcus aureus 33815 infected in in vitro pharmacokinetic model assessed as reduction in viable count at 1500 mg, iv every 8 hrs measured after 12 hrs using 10^8 CFU/ml inoculum; format: functional
Method in brief: (§1)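 PK model at 37°C in 10% MHB. […] A 0.5 McFarland suspension (1 ml) was added and the model run overnight to reach 10^8 CFU/ml before dosing. Counts were spiral-plated on nutrient agar with β-lactamase. Change in log CFU/ml was measured from time 0; at least triplicate.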

[2] = system: Staphylococcus aureus; assay: AUBKC (0 to 48 hrs) in methicillin-resistant Staphylococcus aureus 33922 infected in in vitro pharmacokinetic model at 750 mg, iv every 8 hrs using 10^8 CFU/ml inoculum; format: functional
Method in brief: (§2)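 Single-compartment dilutional in vitro PK model at 37°C in 10% Mueller-Hinton broth, stirred, flow 132 ml/h. […] Inoculum 10^6 CFU/ml added 45 min before dosing, or 10^8 CFU/ml run overnight. Viable counts with β-lactamase neutralisation. AUBKC by log-linear trapezoidal rule, at least triplicate.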

[3] = system: Staphylococcus aureus; assay: Antibacterial activity against methicillin-resistant Staphylococcus aureus 33827 infected in in vitro pharmacokinetic model assessed as reduction in viable count at 1500 mg, iv every 8 hrs measured after 36 hrs using 10^6 CFU/ml inoculum; format: functional
Method in brief: (§3)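 Single-compartment dilutional in vitro PK model, 10% Mueller-Hinton broth, 37°C, stirred, dilution 132 ml/h. […] Inoculum 10^6 CFU/ml (added 45 min pre-dose) or 10^8 CFU/ml (run overnight). Viable counts by spiral plating, beta-lactamase neutralization, detection limit 10^2 CFU/ml. At least triplicate.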

[4] = system: Staphylococcus aureus; assay: T>MIC for 3-log drop in count in methicillin-resistant Staphylococcus aureus 33815 in in vitro pharmacokinetic model after 24 hrs using 10^6 CFU/ml inoculum; format: functional
[5] = system: Staphylococcus aureus; assay: Antibacterial activity against methicillin-resistant Staphylococcus aureus 33829 infected in in vitro pharmacokinetic model assessed as reduction in viable count at 1500 mg, iv every 8 hrs measured after 36 hrs using 10^6 CFU/ml inoculum; format: functional; method in brief: as §3
[6] = system: Staphylococcus aureus; assay: Antibacterial activity against methicillin-sensitive Staphylococcus aureus 5956 infected in in vitro pharmacokinetic model assessed as reduction in viable count at 1500 mg, iv every 8 hrs measured after 36 hrs using 10^6 CFU/ml inoculum; format: functional
[7] = system: Staphylococcus aureus; assay: Antibacterial activity against methicillin-resistant Staphylococcus aureus 33820 infected in in vitro pharmacokinetic model assessed as time required to 99.9% killing at 1500 mg, iv every 8 hrs using 10^6 CFU/ml inoculum; format: functional
[8] = system: Staphylococcus aureus; assay: T>MIC for 2-log drop in count in methicillin-resistant Staphylococcus aureus 33820 in in vitro pharmacokinetic model after 24 hrs using 10^6 CFU/ml inoculum; format: functional
[9] = system: Staphylococcus aureus; assay: AUBKC (0 to 48 hrs) in methicillin-resistant Staphylococcus aureus 33827 infected in in vitro pharmacokinetic model at 1500 mg, iv every 8 hrs using 10^8 CFU/ml inoculum; format: functional; method in brief: as §2
[10] = system: Staphylococcus aureus; assay: Antibacterial activity against methicillin-resistant Staphylococcus aureus 33815 infected in in vitro pharmacokinetic model assessed as time required to 99.9% killing at 1500 mg, iv every 8 hrs using 10^8 CFU/ml inoculum; format: functional
Method in brief: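 T99 and T99.9 were taken as the times for the count to fall 99% or 99.9% from time 0, using serial viable counts over 48 h. Inoculum was 10^8 CFU/ml, grown overnight in the model before dosing.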

[11] = system: Staphylococcus aureus; assay: Antibacterial activity against methicillin-resistant Staphylococcus aureus 33922 by 10% MH broth method; format: functional
[12] = system: Staphylococcus aureus; assay: Antibacterial activity against methicillin-sensitive Staphylococcus aureus 5956 by broth dilution method; format: functional
[13] = system: Staphylococcus aureus; assay: Antibacterial activity against methicillin-resistant Staphylococcus aureus 33815 assessed as viable count at 2 times of MIC after 24 hrs using 10^6 CFU/ml inoculum; format: functional, organism-based
Method in brief: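 Population analysis during tomopenem dose-ranging runs in the in vitro PK model (10^6 CFU/ml, T>MIC 0-100%). […] Growth counted as log CFU/ml, detection limit 2 log10.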

[14] = system: Staphylococcus aureus; assay: AUBKC (0 to 48 hrs) in methicillin-resistant Staphylococcus aureus 33827 infected in in vitro pharmacokinetic model at 750 mg, iv every 8 hrs using 10^6 CFU/ml inoculum; format: functional; method in brief: as §2
[15] = system: Staphylococcus aureus; assay: T>MIC for 2-log drop in count in methicillin-resistant Staphylococcus aureus 33827 in in vitro pharmacokinetic model after 24 hrs using 10^6 CFU/ml inoculum; format: functional
[16] = system: Staphylococcus aureus; assay: T>MIC for 1-log drop in count in methicillin-sensitive Staphylococcus aureus 5956 in in vitro pharmacokinetic model after 24 hrs using 10^6 CFU/ml inoculum; format: functional
Method in brief: (§4)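 Dose-ranging: 7–13 simulated regimens per strain giving T>MIC of 0–100% (MIC from 10% MHB), at 106 or 10^8 CFU/ml as stated.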

[17] = system: Staphylococcus aureus; assay: Antibacterial activity against methicillin-resistant Staphylococcus aureus 33827 infected in in vitro pharmacokinetic model assessed as time required to 99% killing at 750 mg, iv every 8 hrs using 10^8 CFU/ml inoculum; format: functional; method in brief: as §3
[18] = system: Staphylococcus aureus; assay: Antibacterial activity against methicillin-resistant Staphylococcus aureus 33827 infected in in vitro pharmacokinetic model assessed as time required to 99.9% killing at 1500 mg, iv every 8 hrs using 10^6 CFU/ml inoculum; format: functional; method in brief: as §3
[19] = system: Staphylococcus aureus; assay: Antibacterial activity against methicillin-resistant Staphylococcus aureus 33829 by broth dilution method; format: functional
Method in brief: (§5)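 MIC by CLSI broth dilution, or by broth dilution in 10% Mueller-Hinton broth at nondoubling dilutions.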

[20] = system: Staphylococcus aureus; assay: Antibacterial activity against methicillin-resistant Staphylococcus aureus 33921 by broth dilution method; format: functional; method in brief: as §5
[21] = system: Staphylococcus aureus; assay: AUBKC (0 to 48 hrs) in methicillin-resistant Staphylococcus aureus 33922 infected in in vitro pharmacokinetic model at 750 mg, iv every 8 hrs using 10^6 CFU/ml inoculum; format: functional; method in brief: as §2
[22] = system: Staphylococcus aureus; assay: Antibacterial activity against methicillin-resistant Staphylococcus aureus 33820 infected in in vitro pharmacokinetic model assessed as reduction in viable count at 750 mg, iv every 8 hrs measured after 48 hrs using 10^6 CFU/ml inoculum; format: functional
Method in brief: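 Single-compartment dilutional in vitro PK model, 37°C, stirred, in 10% Mueller-Hinton broth. […] Inoculum 10^6 CFU/ml from a 24-h plate culture was added 45 min before dosing. Viable counts by spiral plating on nutrient agar with β-lactamase neutralization. Log change was taken from time 0; detection limit 10^2 CFU/ml; at least triplicate.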

[23] = system: Staphylococcus aureus; assay: T>MIC for 3-log drop in count in methicillin-sensitive Staphylococcus aureus 5956 in in vitro pharmacokinetic model after 24 hrs using 10^6 CFU/ml inoculum; format: functional; method in brief: as §4
[24] = system: Staphylococcus aureus; assay: T>MIC in methicillin-resistant Staphylococcus aureus 33815 infected in vitro pharmacokinetic model at 1500 mg, iv every 8 hrs; format: functional
[25] = system: Staphylococcus aureus; assay: Antibacterial activity against methicillin-sensitive Staphylococcus aureus 5956 infected in in vitro pharmacokinetic model assessed as time required to 99.9% killing at 750 mg, iv every 8 hrs using 10^6 CFU/ml inoculum; format: functional
[26] = system: Staphylococcus aureus; assay: Antibacterial activity against methicillin-resistant Staphylococcus aureus 33815 infected in in vitro pharmacokinetic model assessed as reduction in viable count at 1500 mg, iv every 8 hrs measured after 48 hrs using 10^8 CFU/ml inoculum; format: functional; method in brief: as §1

## C[C@@H](O)[C@H]1C(=O)N2C(C(=O)O)=C(S[C@H]3C[C@@H](C(=O)N4CC[C@H](NC(=O)CNC(=N)N)C4)N(C)C3)[C@H](C)[C@H]12 [TOMOPENEM]
[1]
  log10CFU/ml: 1.5
[2]
  AUBC: 81.5 log10CFU/ml.hr
[3]
  log10CFU/ml: 4
[4]
  fT>MIC: 17.1%
[5]
  log10CFU/ml: 4
[6]
  log10CFU/ml: 4.4
[7]
  Time: 12 h
[8]
  fT>MIC: 14.5%
[9]
  AUBC: 93.5 log10CFU/ml.hr
[10]
  Time: 24 h
[11]
  MIC: 0.25 µg/mL (≈ 0.465 µM)
[12]
  MIC: 0.06 µg/mL (≈ 0.112 µM)
[13]
  Activity: Active
[14]
  AUBC: 44.9 log10CFU/ml.hr
[15]
  fT>MIC: 31.2%
[16]
  fT>MIC: 7.4%
[17]
  Time: 12 h
[18]
  Time: 12 h
[19]
  MIC: 2 µg/mL (≈ 3.72 µM)
[20]
  MIC: 0.5 µg/mL (≈ 0.93 µM)
[21]
  AUBC: 27.7 log10CFU/ml.hr
[22]
  log10CFU/ml: 4.2
[23]
  fT>MIC: 10.1%
[24]
  fT>MIC: 98%
[25]
  Time: 6 h
[26]
  log10CFU/ml: 3.9
